Measurements as given in ChEMBL document CHEMBL1124553, “Brain-specific chemical delivery systems for beta-lactam antibiotics. In vitro and in vivo studies of some dihydropyridine and dihydroisoquinoline derivatives of benzylpenicillin in rats” (J Med Chem, 1989).

Key:
[1] = Half-life for disappearance of compound from rabbit 10% brain homogenate; format: ADME, Oryctolagus cuniculus
Procedure, shortened: (§1)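 Freshly collected whole blood, or 10% w/v brain homogenate in pH 7.4 phosphate buffer (ionic strength 0.15), was prewarmed to 37 °C. Compound was spiked from an 8 mM DMSO stock to 40 µM final. Timed samples were quenched in 8% DMSO/acetonitrile, centrifuged, filtered and analyzed by reversed-phase C8 HPLC with UV detection. K came from linear regression of log peak height versus time, with t1/2 derived from it. Values are mean ± SE of three determinations in different animal samples.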

[2] = Half-life for disappearance of compound from rat 10% brain homogenate; format: ADME; procedure, shortened: as §1
Oryctolagus cuniculus [3] = organism: Oryctolagus cuniculus; assay: Pseudo first-order rate constant (K) for disappearance of compound from rabbit 10% brain homogenate; format: ADME
Procedure, shortened: (§2)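 Freshly collected whole blood (rat trunk blood; rabbit) or 10% w/v brain homogenate made in pH 7.4 phosphate buffer (μ = 0.15), prewarmed to 37 °C. Compound added from 8 mM DMSO stock to a final 40 μM. Timed 0.3 mL samples were quenched in 8% DMSO/acetonitrile, centrifuged, filtered and analysed by reversed-phase C8 HPLC-UV. K came from linear regression of log peak height versus time; n=3 animal samples.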

Rattus norvegicus [4] = organism: Rattus norvegicus; assay: Pseudo first-order rate constant (K) for disappearance of compound from rat 10% brain homogenate; format: ADME; procedure, shortened: as §2
[5] = Half-life for disappearance of compound from dog whole blood; format: ADME, organism-based, Canis lupus familiaris; procedure, shortened: as §1
[6] = Half-life for disappearance of compound from human whole blood; format: ADME, organism-based; procedure, shortened: as §1
[7] = Half-life for disappearance of compound from rabbit whole blood; format: ADME, organism-based, Oryctolagus cuniculus; procedure, shortened: as §1
Rattus norvegicus [8] = organism: Rattus norvegicus; assay: Half-life for disappearance of compound from rat whole blood; Compound was unstable; format: ADME, organism-based; conditions: in vitro; procedure, shortened: as §1
Rattus norvegicus [9] = organism: Rattus norvegicus; assay: Pseudo first-order rate constant (K) for disappearance of compound from rat whole blood; Compound was unstable; format: ADME, organism-based; procedure, shortened: as §2
Canis familiaris = organism: Canis familiaris; assay: Pseudo first-order rate constant (K) for disappearance of compound from dog whole blood; format: ADME, organism-based, Canis lupus familiaris; procedure, shortened: as §1
Homo sapiens = organism: Homo sapiens; assay: Pseudo first-order rate constant (K) for disappearance of compound from human whole blood; format: ADME, organism-based; procedure, shortened: as §1
Oryctolagus cuniculus [10] = organism: Oryctolagus cuniculus; assay: Pseudo first-order rate constant (K) for disappearance of compound from rabbit whole blood; format: ADME, organism-based; procedure, shortened: as §2
Rattus norvegicus [11] = assay: Concentration of compound in rat kidney after intravenous injection of 20 mg/kg benzyl-penicillin after 1 min; format: functional, organism-based; parameters: dose 20 mg/kg
Procedure, shortened: (§3)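 Male Sprague-Dawley rats (200-250 g), conscious, received 60 µmol/kg (equimolar to 20 mg/kg benzylpenicillin) by tail-vein injection. Benzylpenicillin K was given in water/ethanol/propylene glycol, and the delivery systems in ethanol:propylene glycol 7:3, at 20 mg/mL. Rats were decapitated at set times (4-6 per point), with trunk blood heparinized and brain, kidney, liver and lung frozen. Benzylpenicillin was measured by disk microbioassay (Bacillus subtilis ATCC 6633) after >5-volume sterile-water dilution or homogenization, against matrix calibration curves; assay limit 0.05 µg/mL.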

Rattus norvegicus [12] = assay: Concentration of compound in rat kidney after intravenous injection of 20 mg/kg benzyl-penicillin after 20 min; format: functional, organism-based; parameters: dose 20 mg/kg; procedure, shortened: as §3
Rattus norvegicus [13] = assay: Concentration of compound in rat kidney after intravenous injection of 20 mg/kg benzyl-penicillin after 3 min; format: functional, organism-based; parameters: dose 20 mg/kg; procedure, shortened: as §3
Rattus norvegicus [14] = assay: Concentration of compound in rat kidney after intravenous injection of 20 mg/kg benzyl-penicillin after 40 min; format: functional, organism-based; parameters: dose 20 mg/kg; procedure, shortened: as §3
Rattus norvegicus [15] = assay: Concentration of compound in rat kidney after intravenous injection of 20 mg/kg benzyl-penicillin after 5 min; format: functional, organism-based; parameters: dose 20 mg/kg; procedure, shortened: as §3
Rattus norvegicus [16] = assay: Concentration of compound in rat kidney after intravenous injection of 20 mg/kg benzyl-penicillin after 60 min; format: functional, organism-based; parameters: dose 20 mg/kg; procedure, shortened: as §3
Rattus norvegicus [17] = assay: Concentration of compound in rat kidney after intravenous injection of 20 mg/kg benzyl-penicillin after 10 min; format: functional, organism-based; parameters: dose 20 mg/kg; procedure, shortened: as §3
Rattus norvegicus [18] = assay: Concentration of compound in rat liver after intravenous injection of 20 mg/kg benzyl-penicillin after 1 min; format: functional, organism-based; parameters: dose 20 mg/kg; procedure, shortened: as §3
Rattus norvegicus [19] = assay: Concentration of compound in rat liver after intravenous injection of 20 mg/kg benzyl-penicillin after 10 min; format: functional, organism-based; parameters: dose 20 mg/kg; procedure, shortened: as §3
Rattus norvegicus [20] = assay: Concentration of compound in rat liver after intravenous injection of 20 mg/kg benzyl-penicillin after 20 min; format: functional, organism-based; parameters: dose 20 mg/kg; procedure, shortened: as §3
Rattus norvegicus [21] = assay: Concentration of compound in rat liver after intravenous injection of 20 mg/kg benzyl-penicillin after 3 min; format: functional, organism-based; parameters: dose 20 mg/kg; procedure, shortened: as §3
Rattus norvegicus [22] = assay: Concentration of compound in rat liver after intravenous injection of 20 mg/kg benzyl-penicillin after 40 min; format: functional, organism-based; parameters: dose 20 mg/kg; procedure, shortened: as §3
Rattus norvegicus [23] = assay: Concentration of compound in rat liver after intravenous injection of 20 mg/kg benzyl-penicillin after 5 min; format: functional, organism-based; parameters: dose 20 mg/kg; procedure, shortened: as §3
Rattus norvegicus [24] = assay: Concentration of compound in rat blood after intravenous injection of 20 mg/kg benzyl-penicillin after 1 min; format: functional, organism-based; parameters: dose 20 mg/kg; procedure, shortened: as §3
Rattus norvegicus [25] = assay: Concentration of compound in rat blood after intravenous injection of 20 mg/kg benzyl-penicillin after 10 min; format: functional, organism-based; parameters: dose 20 mg/kg; procedure, shortened: as §3
Rattus norvegicus [26] = assay: Concentration of compound in rat blood after intravenous injection of 20 mg/kg benzyl-penicillin after 20 min; format: functional, organism-based; parameters: dose 20 mg/kg; procedure, shortened: as §3
Rattus norvegicus [27] = assay: Concentration of compound in rat blood after intravenous injection of 20 mg/kg benzyl-penicillin after 3 min; format: functional, organism-based; parameters: dose 20 mg/kg; procedure, shortened: as §3
Rattus norvegicus [28] = assay: Concentration of compound in rat blood after intravenous injection of 20 mg/kg benzyl-penicillin after 40 min; format: functional, organism-based; parameters: dose 20 mg/kg; procedure, shortened: as §3
Rattus norvegicus [29] = assay: Concentration of compound in rat blood after intravenous injection of 20 mg/kg benzyl-penicillin after 5 min; format: functional, organism-based; parameters: dose 20 mg/kg; procedure, shortened: as §3
Rattus norvegicus [30] = assay: Concentration of compound in rat blood after intravenous injection of 20 mg/kg benzyl-penicillin after 60 min; format: functional, organism-based; parameters: dose 20 mg/kg; procedure, shortened: as §3
Rattus norvegicus [31] = assay: Concentration of compound in rat brain after intravenous injection of 20 mg/kg benzyl-penicillin after 1 min; format: functional, organism-based; parameters: dose 20 mg/kg; procedure, shortened: as §3
Rattus norvegicus [32] = assay: Concentration of compound in rat brain after intravenous injection of 20 mg/kg benzyl-penicillin after 10 min; format: functional, organism-based; parameters: dose 20 mg/kg; procedure, shortened: as §3
Rattus norvegicus [33] = assay: Concentration of compound in rat brain after intravenous injection of 20 mg/kg benzyl-penicillin after 20 min; format: functional, organism-based; parameters: dose 20 mg/kg; procedure, shortened: as §3
Rattus norvegicus [34] = assay: Concentration of compound in rat brain after intravenous injection of 20 mg/kg benzyl-penicillin after 3 min; format: functional, organism-based; parameters: dose 20 mg/kg; procedure, shortened: as §3
Rattus norvegicus [35] = assay: Concentration of compound in rat brain after intravenous injection of 20 mg/kg benzyl-penicillin after 40 min; format: functional, organism-based; parameters: dose 20 mg/kg; procedure, shortened: as §3
Rattus norvegicus [36] = assay: Concentration of compound in rat brain after intravenous injection of 20 mg/kg benzyl-penicillin after 5 min; format: functional, organism-based; parameters: dose 20 mg/kg; procedure, shortened: as §3
Rattus norvegicus [37] = assay: Concentration of compound in rat liver after intravenous injection of 20 mg/kg benzyl-penicillin after 60 min; format: functional, organism-based; parameters: dose 20 mg/kg; procedure, shortened: as §3
Rattus norvegicus [38] = assay: Concentration of compound in rat lung after intravenous injection of 20 mg/kg benzyl-penicillin after 1 min; format: functional, organism-based; parameters: dose 20 mg/kg; procedure, shortened: as §3
Rattus norvegicus [39] = assay: Concentration of compound in rat lung after intravenous injection of 20 mg/kg benzyl-penicillin after 10 min; format: functional, organism-based; parameters: dose 20 mg/kg; procedure, shortened: as §3
Rattus norvegicus [40] = assay: Concentration of compound in rat lung after intravenous injection of 20 mg/kg benzyl-penicillin after 20 min; format: functional, organism-based; parameters: dose 20 mg/kg; procedure, shortened: as §3
Rattus norvegicus [41] = assay: Concentration of compound in rat lung after intravenous injection of 20 mg/kg benzyl-penicillin after 3 min; format: functional, organism-based; parameters: dose 20 mg/kg; procedure, shortened: as §3
Rattus norvegicus [42] = assay: Concentration of compound in rat lung after intravenous injection of 20 mg/kg benzyl-penicillin after 40 min; format: functional, organism-based; parameters: dose 20 mg/kg; procedure, shortened: as §3
Rattus norvegicus [43] = assay: Concentration of compound in rat lung after intravenous injection of 20 mg/kg benzyl-penicillin after 5 min; format: functional, organism-based; parameters: dose 20 mg/kg; procedure, shortened: as §3
Rattus norvegicus [44] = assay: Concentration of compound in rat lung after intravenous injection of 20 mg/kg benzyl-penicillin after 60 min; format: functional, organism-based; parameters: dose 20 mg/kg; procedure, shortened: as §3
Rattus norvegicus [45] = assay: Concentration of compound in rat brain after intravenous injection of 20 mg/kg benzyl-penicillin after 60 min; format: functional, organism-based; parameters: dose 20 mg/kg; procedure, shortened: as §3

## C[n+]1cccc(C(=O)OCOC(=O)C2N3C(=O)C(NC(=O)Cc4ccccc4)C3SC2(C)C)c1.[I-] (stereo unspecified)
[1]
  half-life: 0.5 min
[2]
  half-life: 0.6 min
Oryctolagus cuniculus [3]
  K: 1.366 min⁻¹
Rattus norvegicus [4]
  K: 0.949 min⁻¹

## CN1C=CCC(C(=O)OCCOC(=O)C2N3C(=O)C(NC(=O)Cc4ccccc4)C3SC2(C)C)=C1 (stereo unspecified)
[5]
  half-life: 4.1 min
[6]
  half-life: 16.2 min
[1]
  half-life: 4 min
[7]
  half-life: 0.8 min
[2]
  half-life: 2.4 min
Rattus norvegicus [8]
  T1/2: Unstable
Rattus norvegicus [9]
  K: Unstable
Canis familiaris
  K: 0.168 min⁻¹
Homo sapiens
  K: 0.043 min⁻¹
Oryctolagus cuniculus [3]
  K: 0.174 min⁻¹
Oryctolagus cuniculus [10]
  K: 0.903 min⁻¹
Rattus norvegicus [4]
  K: 0.296 min⁻¹
Rattus norvegicus [11]
  Concentration: 37.9 µg/mL
Rattus norvegicus [12]
  Concentration: 10.3 µg/mL
Rattus norvegicus [13]
  Concentration: 56.4 µg/mL
Rattus norvegicus [14]
  Concentration: 3.4 µg/mL
Rattus norvegicus [15]
  Concentration: 54.6 µg/mL
Rattus norvegicus [16]
  Concentration: 2.1 µg/mL
Rattus norvegicus [17]
  Concentration: 30.3 µg/mL
Rattus norvegicus [18]
  Concentration: 11.1 µg/mL
Rattus norvegicus [19]
  Concentration: 11.4 µg/mL
Rattus norvegicus [20]
  Concentration: 4.7 µg/mL
Rattus norvegicus [21]
  Concentration: 10.9 µg/mL
Rattus norvegicus [22]
  Concentration: 1.5 µg/mL
Rattus norvegicus [23]
  Concentration: 12.6 µg/mL
Rattus norvegicus [24]
  Concentration: 22.7 µg/mL
Rattus norvegicus [25]
  Concentration: 5.6 µg/mL
Rattus norvegicus [26]
  Concentration: 1.9 µg/mL
Rattus norvegicus [27]
  Concentration: 9 µg/mL
Rattus norvegicus [28]
  Concentration: 0.7 µg/mL
Rattus norvegicus [29]
  Concentration: 10.7 µg/mL
Rattus norvegicus [30]
  Concentration: 0.3 µg/mL
Rattus norvegicus [31]
  Concentration: 8.8 µg/mL
Rattus norvegicus [32]
  Concentration: 3.9 µg/mL
Rattus norvegicus [33]
  Concentration: 2.4 µg/mL
Rattus norvegicus [34]
  Concentration: 3.5 µg/mL
Rattus norvegicus [35]
  Concentration: 1.1 µg/mL
Rattus norvegicus [36]
  Concentration: 3.7 µg/mL
Rattus norvegicus [37]
  Concentration: 0.6 µg/mL
Rattus norvegicus [38]
  Concentration: 37.7 µg/mL
Rattus norvegicus [39]
  Concentration: 24.5 µg/mL
Rattus norvegicus [40]
  Concentration: 7.2 µg/mL
Rattus norvegicus [41]
  Concentration: 32.4 µg/mL
Rattus norvegicus [42]
  Concentration: 5 µg/mL
Rattus norvegicus [43]
  Concentration: 31.2 µg/mL
Rattus norvegicus [44]
  Concentration: 2.8 µg/mL
Rattus norvegicus [45]
  Concentration: 0.7 µg/mL
